Data set [1] in a line: Antioxidant activity assessed as inhibition of FeSO4-induced lipid peroxidation at 8 uM by TBARS assay. Format: functional. A digest of the protocol:
(§1)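 Linolenic acid methyl ester oxidized under FeSO4 catalysis in 50 mM phosphate buffer pH 7.2 at 50 °C. BHT in ethanol added to stop further oxidation. TBARS developed with trichloroacetic and thiobarbituric acid, 60 °C for 30 min. Read A532 minus A600 background. % inhibition calculated versus uninhibited control, with blank and sample-blank corrections.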

The subject of a further data set is Microbotryum violaceum. Put plainly: Antimicrobial activity against Microbotryum violaceum at 50 ug/disk by agar diffusion assay. Format: functional, organism-based. A digest of the protocol: (§2)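 Agar diffusion assay with discs loaded at 50 µg/disk, run against the bacteria, fungi and the green microalga Chlorella fusca.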
In a further data set the test system is Escherichia coli. Nature of the data set: Antimicrobial activity against Escherichia coli at 50 ug/disk by agar diffusion assay. Format: functional, organism-based. A digest of the protocol:
as §2
(In agar diffusion tests the substance spreads into inoculated agar from a disc or well.)

Data set [2] in a line: Antioxidant activity assessed as inhibition of FeSO4-induced lipid peroxidation at 16 uM by TBARS assay. Format: functional. The essentials:
as §1

Another data set relates to [Chlorella] fusca. Nature of the data set: Antimicrobial activity against 'Chlorella' fusca at 50 ug/disk by agar diffusion assay. The following applies: Scenedesmus fuscus. Format: functional, organism-based. The essentials: as §2
A short description of data set [3]: Antioxidant activity assessed as inhibition of FeSO4-induced lipid peroxidation at 33 uM by TBARS assay. Format: functional. A digest of the protocol:
as §1

The test system of a further data set is Priestia megaterium. Put plainly: Antimicrobial activity against Bacillus megaterium at 50 ug/disk by agar diffusion assay. Format: functional, organism-based. The essentials:
as §2

Data set [4] in a line: Antioxidant activity assessed as inhibition of FeSO4-induced lipid peroxidation at 82 uM by TBARS assay. Format: functional. The essentials: as §1
Another data set relates to Mycotypha microspora. Put plainly: Antimicrobial activity against Mycotypha microspora at 50 ug/disk by agar diffusion assay. Format: functional, organism-based. A digest of the protocol: as §2
Data set [5] has as its system Radical scavenging activity. Put plainly: Antioxidant activity assessed as DPPH radical scavenging activity at 115 uM after 30 mins. Format: functional. A digest of the protocol:
(§3)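 Samples in EtOH (100 µL) mixed with 25 µL of 1 mM DPPH in EtOH plus 75 µL EtOH, then shaken briefly. Kept 30 min at room temperature in the dark. Absorbance read at 517 nm. % scavenging calculated against control, with blank and sample-blank corrections.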
Background: The DPPH test is a chemical assay of radical scavenging.

In data set [6] the test system is Radical scavenging activity. Nature of the data set: Antioxidant activity assessed as DPPH radical scavenging activity at 23 uM after 30 mins. Format: functional. A digest of the protocol: as §3
For data set [7], the system named is Radical scavenging activity. Nature of the data set: Antioxidant activity assessed as DPPH radical scavenging activity at 6 uM after 30 mins. Format: functional. The essentials: as §3
A short description of data set [8]: Antioxidant activity assessed as inhibition of FeSO4-induced lipid peroxidation at 164 uM by TBARS assay. Format: functional. A digest of the protocol:
as §1

Data set [9] deals with Radical scavenging activity. Put plainly: Antioxidant activity assessed as DPPH radical scavenging activity at 58 uM after 30 mins. Format: functional. The essentials:
as §3

In data set [10] the test system is Radical scavenging activity. Put plainly: Antioxidant activity assessed as DPPH radical scavenging activity at 12 uM after 30 mins. Format: functional. A digest of the protocol: as §3
The test system of data set [11] is Radical scavenging activity. Nature of the data set: Antioxidant activity assessed as DPPH radical scavenging activity at 230 uM after 30 mins. Format: functional. A digest of the protocol:
as §3

Data set [12] deals with Aspergillus pseudoglaucus. Nature of the data set: Antimicrobial activity against Eurotium repens at 50 ug/disk by agar diffusion assay. Format: functional, organism-based. A digest of the protocol:
as §2

Data set [13] is described as follows: ABTS radical scavenging activity assessed as trolox equivalents by TEAC assay. Format: physicochemical. A digest of the protocol:
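ABTS radical cation made by passing ABTS in PBS through manganese dioxide, then filtered (0.2 µm). Diluted in 5 mM PBS pH 7.4 to A734 0.700 and preincubated 2 h at room temperature. 1 mL radical mixed with 200 µL ethanolic sample, vortexed 30 s, centrifuged. A734 of lower phase read exactly 2 min after mixing. PBS and ethanol blanks included. Trolox standards used; value is mM Trolox equivalent to 1.0 mM compound.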

Data set [14] in a line: Superoxide radical scavenging activity assessed as trolox equivalents by photochemiluminescence assay. A digest of the protocol:
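Photochemiluminescence with luminol acting as photosensitizer and detection reagent, generating superoxide. Mix of 2.29 mL reagent 1 (solvent/diluent), 200 µL buffer reagent, 25 µL photosensitizer and 10 µL sample in ethanol or Trolox standard in water. Antioxidant capacity taken from the integral under the curve and expressed as Trolox equivalents.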

Active and inactive are the calls of the source. No cut-off for these calls is given here.

In the case of `CC(C)=CC(O)C/C(C)=C/CC/C(C)=C/C(=O)C/C(C)=C/Cc1cc(O)cc(C)c1O` (stereo unspecified), the inhibition (in general, the change of the read-out against control, counted positive when it falls) in data set [1] came out at 7.8%; in data set [2], 11.7%; in [3] it was 17.6%; in data set [4] it was 55.4%; in data set [8], 68.9%. The result (with Microbotryum violaceum; in the data set with Escherichia coli; in [Chlorella] fusca; in the data set with Priestia megaterium; in the data set on Mycotypha microspora; in data set [12]) was inactive. The Activity in data set [5] amounted to 93.2%; in data set [6], 18.1%; in [7] it was 4.6%; in [9], 49.2%; in data set [10], 7.4%; in data set [11] it was 96.1%.

`Cc1cc(C(C)(C)C)c(O)c(C(C)(C)C)c1`: the inhibition in data set [1] is 23.1%; in data set [2], 35.4%; in [3], 49.1%; in data set [4] it was 63.3%; in data set [8], 69.3%. Further, the Activity in [5] was 22%; in [6] it was 5.6%; in [7] it was 1.2%; in [9], 11.8%; in data set [10] it was 2.9%; in [11] it was 35.6%.

Turning to `CC(C)=CCC/C(C)=C\C(=O)C/C(C)=C/Cc1cc(O)cc(C)c1O`, the inhibition is 13.2% in data set [1]; 19.9% in data set [2]; 28.8% in [3]; 52.9% in data set [4]; 66.5% in data set [8]. The Activity in data set [5] was determined as 92.1%; in data set [6] it was 17.7%; in data set [7], 2.6%; in data set [9] it was 50.2%; in [10] it was 5.9%; in [11], 92.5%.

In the case of `CC(C)=CCC/C(C)=C/CC/C(C)=C\C(=O)C/C(C)=C/Cc1cc(O)cc(C)c1O`, the Activity in data set [13] came out at 0.14 mmol/L; in data set [14], 1.35 mmol/L; in data set [5], 95.4%; in data set [6], 25.5%; in data set [7], 6.9%; in data set [9] it was 67.2%. The Activity was 11.8% in data set [10] and 95.4% in data set [11]. Further, the inhibition was 10.7% in [1]; 12.1% in data set [2]; 28.6% in data set [3]; 66.8% in [4]; 71.8% in [8]. In addition, the result (in the data set on Microbotryum violaceum; with Escherichia coli; in data set [Chlorella] fusca; in the data set with Priestia megaterium; in the data set with Mycotypha microspora; in data set [12]) was inactive.

Regarding `CC1=CC(=O)C=C(C/C=C(\C)CC(=O)/C=C(/C)CC/C=C(\C)Cc2cc(C)co2)C1=O`, the Activity is 0.3 mmol/L in [13]; 1.41 mmol/L in data set [14]; 22.8% in data set [5]; 5.5% in data set [6]; 1.1% in data set [7]; 12.2% in data set [9]. In addition, the figures for the Activity in data set [10] and in data set [11] were 1.8% and 38.6%, respectively. For the same compound, the inhibition in data set [1] was 11.1%; in data set [2], 16.1%; in data set [3] it was 24.4%; in data set [4], 38.7%; in [8] it was 54.4%. The outcome (in the data set on Microbotryum violaceum; in the data set on Escherichia coli; in data set [Chlorella] fusca; with Priestia megaterium; in the data set on Mycotypha microspora; in [12]) was inactive.

In the case of `CC(C)=CCC/C(C)=C/C(=O)C/C(C)=C/Cc1cc(O)cc(C)c1O`, the inhibition in [1] amounted to 9.2%; in data set [2], 19.8%; in data set [3], 22.2%; in data set [4] it was 43.1%; in [8], 66.8%. Further, the outcome (in the data set on Microbotryum violaceum; in the data set on Escherichia coli; in [Chlorella] fusca; with Priestia megaterium; with Mycotypha microspora; in data set [12]) was inactive. In addition, the Activity in data set [5] worked out at 59.1%; in data set [6], 11.2%; in data set [7], 2.6%; in data set [9], 29.8%; in [10], 3.7%; in data set [11], 94.1%.

As for `CC(C)=CCC/C(C)=C/CC/C(C)=C/C(=O)C/C(C)=C/Cc1cc(O)cc(C)c1O`, the inhibition is 13.3% in data set [1]; 17% in data set [2]; 24.3% in data set [3]; 61.7% in data set [4]; 70.8% in data set [8]. The result (in the data set with Microbotryum violaceum; with Escherichia coli; in data set [Chlorella] fusca; with Priestia megaterium; in the data set with Mycotypha microspora; in data set [12]) was inactive. Moreover, the Activity in data set [5] stood at 95%; in [6], 24.4%; in data set [7], 6%; in data set [9], 67.4%; in data set [10], 8.6%; in data set [11], 94.4%.

As to `CC1=CC(=O)C=C(C/C=C(\C)CC(=O)/C=C(\C)CC/C=C(\C)Cc2cc(C)co2)C1=O`, the inhibition came to 7.6% in data set [1]; 14.2% in data set [2]; 20.2% in data set [3]; 31.4% in [4]; 43.3% in data set [8]. Also, the Activity in data set [5] came to 16%; in data set [6], 2.9%; in [7], 1%; in data set [9], 8.1%; in data set [10] it was 2.2%; in data set [11], 29%.

For `CC(C)=CC(O)C/C(C)=C/CC/C(C)=C\C(=O)C/C(C)=C/Cc1cc(O)cc(C)c1O` (stereo unspecified), the inhibition in [1] worked out at 4.9%; in [2] it was 10.4%; in [3] it was 19.2%; in data set [4], 60.4%; in [8], 70.3%. The outcome (in the data set with Microbotryum violaceum; in the data set on Escherichia coli; in data set [Chlorella] fusca; in the data set with Priestia megaterium; in the data set on Mycotypha microspora; in data set [12]) was inactive. Moreover, the Activity in data set [5] was 95.5%; in data set [6], 17.1%; in [7], 5.8%; in [9], 55.2%; in data set [10] it was 9.7%; in data set [11], 95.5%.

Take `CC(C)=CC(=O)C/C(C)=C/CC/C(C)=C/C(=O)C/C(C)=C/Cc1cc(O)cc(C)c1O`: the Activity in [13] turned out to be 0.37 mmol/L; in data set [14], 1.39 mmol/L; in data set [5], 95.7%; in data set [6], 29.1%; in [7] it was 7.6%; in data set [9], 80.8%. Besides, the figures for the Activity in data set [10] and in data set [11] were 14.3% and 95.5%, respectively. Moreover, the inhibition in data set [1] worked out at 13.6%; in data set [2] it was 20.3%; in [3] it was 39.9%; in data set [4], 70.1%; in [8] it was 72.2%. In addition, the result (in the data set on Microbotryum violaceum; with Escherichia coli; in data set [Chlorella] fusca; in the data set on Priestia megaterium; in the data set with Mycotypha microspora; in data set [12]) was inactive.

For `Cc1c(C)c2c(c(C)c1O)CC[C@@](C)(CCC[C@H](C)CCC[C@H](C)CCCC(C)C)O2` [ALPHA-TOCOPHEROL], the Activity in data set [13] worked out at 0.63 mmol/L; in data set [14] it was 1.26 mmol/L; in [5], 94.9%; in data set [6], 33.9%; in [7], 8.2%; in data set [9], 88.1%. Further, the Activity was 16.3% in data set [10] and 95.2% in data set [11]. The inhibition in [1] amounted to 13.1%; in data set [2], 32.1%; in [3], 67.6%; in data set [4], 71.2%; in data set [8] it was 72.7%.

The values above are taken from ChEMBL document CHEMBL1146554, “Antioxidative meroterpenoids from the brown alga Cystoseira crinita” (J Nat Prod, 2003).
